In paper PMC11290325 (Chemical Science, 2024):
Where a SMILES comes first, the peptide text is derived from it.

Legend:
NEK7 = NEK7 (Homo sapiens, UniProt Q8TDX7); assay: BLI binding to NEK7
PTP1B [1] = target: T1, PTP1B (Homo sapiens, UniProt P18031); assay: Bio-Layer Interferometry; assay type: binding
T1 sequence (P18031 1-435): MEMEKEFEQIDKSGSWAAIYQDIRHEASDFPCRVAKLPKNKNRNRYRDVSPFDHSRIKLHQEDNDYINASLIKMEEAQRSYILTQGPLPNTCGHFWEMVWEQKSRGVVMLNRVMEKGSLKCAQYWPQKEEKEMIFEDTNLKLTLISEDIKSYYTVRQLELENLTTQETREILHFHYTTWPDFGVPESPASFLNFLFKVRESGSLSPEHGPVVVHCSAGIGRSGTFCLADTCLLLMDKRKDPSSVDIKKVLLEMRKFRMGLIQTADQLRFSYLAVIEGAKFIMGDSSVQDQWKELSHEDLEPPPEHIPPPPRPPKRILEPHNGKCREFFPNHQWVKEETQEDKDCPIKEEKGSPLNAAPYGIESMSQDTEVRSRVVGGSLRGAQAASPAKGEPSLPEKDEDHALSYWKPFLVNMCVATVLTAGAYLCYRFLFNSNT
How it was run: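 Bio-layer interferometry […]. Wavelength shift and kinetic parameters were recorded. Kd was obtained by curve fitting. Cyclic peptides were made by OPA treatment of purified SPPS linear precursors.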

PTP1B [2] = target: T1, PTP1B; assay: in vitro enzyme inhibition of PTP1B; assay type: biochemical
hKeap1 = hKeap1 (Homo sapiens, UniProt Q14145); assay: BLI binding to hKeap1; details: Hk2 and Hk3 tested up to 100 μM
M13 phages = assay: Phage infectivity; parameters: species or system M13 bacteriophage; details: PBS pH 7.4, 20 min, room temperature
How it was run: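 M13 phages displaying an N-terminal KGGSC pIII peptide with a factor Xa site were grown in E. coli TG1 and PEG-purified. They were then TCEP-reduced, factor Xa-digested and blocked with CBT (0.5 mM). After CBT removal and buffer exchange, they were treated with OPA at 100, 300 or 500 µM in PBS pH 7.4 for 20 min at room temperature. Titers (cfu) were measured after each stage by infecting TG1.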

Sequence of hKeap1 (Q14145 whole entry): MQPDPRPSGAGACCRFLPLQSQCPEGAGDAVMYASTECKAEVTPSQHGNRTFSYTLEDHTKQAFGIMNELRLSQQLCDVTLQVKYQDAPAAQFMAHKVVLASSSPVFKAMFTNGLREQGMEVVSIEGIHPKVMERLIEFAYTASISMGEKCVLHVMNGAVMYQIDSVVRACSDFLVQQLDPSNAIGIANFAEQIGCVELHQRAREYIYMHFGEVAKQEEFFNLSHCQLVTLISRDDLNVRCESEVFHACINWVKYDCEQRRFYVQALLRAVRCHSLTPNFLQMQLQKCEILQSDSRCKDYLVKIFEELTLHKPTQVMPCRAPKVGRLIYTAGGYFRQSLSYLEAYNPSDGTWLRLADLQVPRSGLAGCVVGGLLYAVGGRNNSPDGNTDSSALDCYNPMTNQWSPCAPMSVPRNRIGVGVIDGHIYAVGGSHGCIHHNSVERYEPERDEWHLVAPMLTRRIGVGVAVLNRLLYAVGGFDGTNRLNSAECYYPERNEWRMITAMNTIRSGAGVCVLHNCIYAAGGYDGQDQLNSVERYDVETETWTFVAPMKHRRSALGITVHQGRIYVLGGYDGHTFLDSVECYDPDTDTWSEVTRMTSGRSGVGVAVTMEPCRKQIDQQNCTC
Sequence of NEK7 (Q8TDX7 whole entry): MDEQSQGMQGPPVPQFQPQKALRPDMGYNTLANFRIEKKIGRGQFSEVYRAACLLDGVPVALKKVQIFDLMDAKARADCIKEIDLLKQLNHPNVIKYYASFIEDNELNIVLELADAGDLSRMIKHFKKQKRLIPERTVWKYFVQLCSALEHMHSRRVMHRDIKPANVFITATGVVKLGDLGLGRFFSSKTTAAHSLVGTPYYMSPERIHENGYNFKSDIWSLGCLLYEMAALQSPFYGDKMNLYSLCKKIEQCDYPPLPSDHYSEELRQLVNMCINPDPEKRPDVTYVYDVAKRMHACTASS

CC[C@H](C)[C@@H]1NC(=O)[C@H](CC(C)C)NC(=O)[C@@H]2CCCN2C(=O)[C@H](Cc2ccccc2)NC(=O)[C@H](CC(C)C)NC(=O)[C@H](CC(C)C)NC(=O)[C@@H](NC(C)=O)CCCCn2cc3ccccc3c2SC[C@@H](C(N)=O)NC(=O)[C@H](CC(N)=O)NC1=O [N3] (HELM PEPTIDE1{[ac].[O=C([C@H](CCCCn1cc2ccccc2c1[*:3])N[*:1])[*:2]].L.L.F.P.L.I.N.C.[am]}$PEPTIDE1,PEPTIDE1,2:R3-10:R3$$$V2.0)
binding to NEK7 (in words) (NEK7): low binding capacity

Ac-KTFLHWRYC-NH2 [M1_SS]
Kd (PTP1B [1]): 9.2 ± 0.9 µM
reduction in affinity compared to its cyclic counterpart (PTP1B [1]; BLI, linear precursor vs cyclic M1_OPA): four-fold
IC50 (PTP1B [2]): 54.8 ± 4.21 µM

Ac-KQTATGRGC-NH2 [Hk1_SS]
binding to hKeap1 (in words) (hKeap1): no interaction

CC(=O)N[C@H]1CCCCn2cc3ccccc3c2SC[C@@H](C(N)=O)NC(=O)CNC(=O)[C@H](CCC(=O)O)NC(=O)CNC(=O)[C@H]([C@@H](C)O)NC(=O)[C@H](C)NC(=O)[C@H]([C@@H](C)O)NC(=O)[C@H](CCC(N)=O)NC1=O [Hk3] (HELM PEPTIDE1{[ac].[O=C([C@H](CCCCn1cc2ccccc2c1[*:3])N[*:1])[*:2]].Q.T.A.T.G.E.G.C.[am]}$PEPTIDE1,PEPTIDE1,2:R3-10:R3$$$V2.0)
binding to hKeap1 (in words) (hKeap1): did not exhibit significant affinity

CC(=O)N[C@H]1CCCCn2cc3ccccc3c2SC[C@@H](C(N)=O)NC(=O)[C@H](CCC(=O)O)NC(=O)CNC(=O)[C@H]([C@@H](C)O)NC(=O)[C@H](CC(=O)O)NC(=O)[C@@H]2CCCN2C(=O)[C@H](CC(=O)O)NC(=O)[C@H](CC(C)C)NC1=O [Hk2] (HELM PEPTIDE1{[ac].[O=C([C@H](CCCCn1cc2ccccc2c1[*:3])N[*:1])[*:2]].L.D.P.D.T.G.E.C.[am]}$PEPTIDE1,PEPTIDE1,2:R3-10:R3$$$V2.0)
binding to hKeap1 (in words) (hKeap1): did not exhibit significant affinity

O=Cc1ccccc1C=O [OPA, ortho-phthalaldehyde]
impact on M13 phages in cfus (M13 phages; OPA concentration below 300 μM): no significant impact
reduction in infectivity compared to untreated phage supernatant (M13 phages; OPA surpassing the 500 μM threshold): over 20 fold

Ac-KLFLHWARC-NH2 [M2_SS]
binding to PTP1B (in words) (PTP1B [1]; BLI): unable to bind
